Consider 38 molecules from ChEMBL document CHEMBL4480367 (Medchemcomm, 2019).

Structures are written as SMILES. Active and inactive are the calls of the source. No cut-off for these calls is given here.

Data set [1] can be described thus: Cytotoxicity against MDCK cells assessed as reduction in cell viability after 24 hrs by MTT assay. Type of data set: cell-based, Canis lupus familiaris. The settings on record: dog. Summed up:
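MDCK cells were seeded at 2 × 10^4 per well and treated next day with graded concentrations in DMEM for 24 h. MTT (5 mg mL−1 solution) was added for 4 h at 37 °C, cells were lysed for 3 h, and A575 was read. CC50 is the concentration inhibiting cell growth by 50% versus control cultures.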
(In general: Tetrazolium assays rely on reduction of a dye to a coloured formazan, in cell work by metabolically active cells.)

The next data set relates to Saccharomyces cerevisiae. Nature of the data set: Toxicity against yeast assessed as reduction in cell viability. It is filed as organism-based. Summed up:
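Control yeast strain carrying empty plasmid, induced in 2% galactose SC medium (pH 6.5) lacking leucine, with compounds at graded concentrations for 46–48 h at 30 °C. A600 was read. Toxicity value is the concentration inhibiting proliferation by 50%.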

The next data set deals with Matrix protein 2 (UniProt P0DOF8). Nature of the data set: Inhibition of wild type Influenza A virus (A/chicken/Hubei/327/2004(H5N1)) M2 expressed in yeast cells after 46 to 48 hrs. Type of data set: cell-based. Summed up:
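Yeast growth-restoration assay. Yeast carried the M2 coding sequence under the GAL1 promoter, grown in glucose SC medium (pH 6.5) lacking leucine, then washed and resuspended to A600 0.01 in 2% galactose SC medium. Compounds were added at graded concentrations; plates were incubated at 30 °C for 46–48 h and A600 was read. Hits were retested in triplicate for EC50.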

Data set [2] concerns Influenza A virus. Nature of the data set: Antiviral activity against amantadine-sensitive Influenza A virus (A/chicken/Hubei/327/2004(H5N1)) infected in MDCK cells assessed as reduction in early stage viral replication by measuring viral titer at 1.9 uM measured after 12 hrs by crystal violet staining-based plaque reduction assay during time-of-addition assay. Type of data set: functional, organism-based. (In general: In a plaque reduction assay, fewer plaques than in the control indicate reduced infectivity or spread.)

Data set [3] relates to Influenza A virus. Nature of the data set: Antiviral activity against amantadine-sensitive Influenza A virus (A/chicken/Hubei/327/2004(H5N1)) infected in MDCK cells assessed as reduction in early stage viral replication by measuring viral titer at 4 uM measured after 12 hrs by crystal violet staining-based plaque reduction assay during time-of-addition assay. Type of data set: functional, organism-based.

Data set [4] deals with Influenza A virus. Nature of the data set: Antiviral activity against amantadine-sensitive Influenza A virus (A/chicken/Hubei/327/2004(H5N1)) infected in MDCK cells assessed as reduction in early stage viral replication by measuring viral titer at 1.7 uM measured after 12 hrs by crystal violet staining-based plaque reduction assay during time-of-addition assay. Type of data set: functional, organism-based.

The subject of data set [5] is Influenza A virus. Nature of the data set: Antiviral activity against Influenza A virus (H1N1). Type of data set: functional, organism-based.
For data set [6], the system named is Influenza A virus. Nature of the data set: Antiviral activity against Influenza A virus H5N1. Type of data set: functional, organism-based.

Sequence of Matrix protein 2 (P0DOF8 whole entry): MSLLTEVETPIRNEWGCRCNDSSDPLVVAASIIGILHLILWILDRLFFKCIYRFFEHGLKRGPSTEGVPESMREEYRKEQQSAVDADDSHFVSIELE

The term CC50 denotes the concentration that lowers cell viability or growth by half. In the case of `O=[N+]([O-])c1ccc(S(=O)(=O)NCc2ccsc2)cc1`, the CC50 at 24 h in data set [1] was 139 µM. Also, in the data set with Saccharomyces cerevisiae, the Activity was over 224.6 µM.
As a reminder, the EC50 is the concentration at which the effect is half-maximal. A lower EC50 goes with a more potent agent. Take `O=[N+]([O-])c1ccc(S(=O)(=O)NCc2cc3ccccc3s2)cc1`: the CC50 at 24 h in data set [1] was over 191 µM. Further, the EC50 result at Matrix protein 2 is “Not Active”. The Activity with Saccharomyces cerevisiae was over 192.3 µM.
Consider `CCOC(=O)C1=C[C@@H](OC(CC)CC)[C@H](NC(C)=O)[C@@H](N)C1.O=P(O)(O)O` [OSELTAMIVIR PHOSPHATE], for which the CC50 at 24 h in data set [1] was over 163 µM. For the same molecule, the EC50 result on Matrix protein 2 is listed as “Not Active”. In addition, the Activity with Saccharomyces cerevisiae is over 214.5 µM.
As to `Cc1cc(CNS(=O)(=O)c2ccc(F)cc2)c(C)s1`, at Matrix protein 2, the EC50 entry is recorded as “Not Active”. The Activity in the data set on Saccharomyces cerevisiae is 120.2 µM.
`O=S(=O)(NCc1csc2ccccc12)c1cccc(F)c1`: at Matrix protein 2, the EC50 result was “Not Active”. In addition, the Activity in the data set on Saccharomyces cerevisiae was over 208.5 µM.
Regarding `Cc1cc(CNS(=O)(=O)c2ccc(Br)cc2)c(C)s1`, the CC50 at 24 h in data set [1] came to 56.4 µM. In addition, the Activity in the data set with Saccharomyces cerevisiae turned out to be 133.2 µM. Further, in the data set on Influenza A virus [2], the outcome was Active.
For `O=S(=O)(NCc1csc2ccccc12)c1ccccc1F`, at Matrix protein 2, the EC50 result is given as “Not Active”. Further, the Activity in the data set with Saccharomyces cerevisiae was 59.1 µM.
In the case of `O=S(=O)(NCc1cc2ccccc2s1)c1ccc(F)cc1`, the EC50 entry at Matrix protein 2 is recorded as “Not Active”. Moreover, the Activity in the data set with Saccharomyces cerevisiae was over 208.5 µM.
Regarding `O=[N+]([O-])c1ccc(S(=O)(=O)NCc2csc3ccccc23)cc1`, the CC50 at 24 h in data set [1] is over 191 µM. Also, in the data set on Saccharomyces cerevisiae, the Activity was over 192.3 µM.
On to `O=S(=O)(NCc1csc2ccccc12)c1ccc(Br)cc1`, for which the 50% cytotoxic concentration (CC50) at 24 h in data set [1] was 87.1 µM. The Activity in the data set with Saccharomyces cerevisiae is 134.1 µM.
For the molecule `O=S(=O)(NCc1csc2ccccc12)c1ccc(Cl)cc1`, in data set [1], the CC50 at 24 h was 69.6 µM. For the same molecule, the Activity in the data set on Saccharomyces cerevisiae stood at 121.4 µM.
As for `Cc1cc(CNS(=O)(=O)c2ccc(Br)cc2)c(C)o1`, the CC50 at 24 h in data set [1] was 29.6 µM. For the same molecule, the Activity with Saccharomyces cerevisiae amounted to 72.6 µM.
Take `NC(=O)c1nc(F)cnc1O`: the outcome in the data set with Influenza A virus [3] was Active.
As to `Cc1cc(CNS(=O)(=O)c2ccc([N+](=O)[O-])cc2)c(C)s1`, the CC50 at 24 h in data set [1] was over 204 µM. Further, the Activity in the data set with Saccharomyces cerevisiae is over 205.3 µM.
Consider `CC(=O)c1ccc(S(=O)(=O)NCc2csc3ccccc23)cc1`, for which, in data set [1], the CC50 at 24 h is over 193 µM. Moreover, the Activity with Saccharomyces cerevisiae is over 194 µM.
`NC12CC3CC(CC(C3)C1)C2` [AMANTADINE]: the half-maximal cytotoxic concentration (CC50) at 24 h in data set [1] was over 100 µM. Moreover, the Activity with Saccharomyces cerevisiae is over 443 µM. The outcome in the data set with Influenza A virus [4] was Active.
In the case of `O=[N+]([O-])c1ccc(S(=O)(=O)NCc2cccs2)cc1`, the CC50 at 24 h in data set [1] stood at 133 µM. Besides, the Activity in the data set on Saccharomyces cerevisiae was 157.5 µM.
For `O=S(=O)(NCc1cc2ccccc2s1)c1ccc(Cl)cc1`, at Matrix protein 2, the half-maximal effective concentration (EC50) entry is listed as “Not Active”. For the same molecule, the Activity in the data set with Saccharomyces cerevisiae is over 198.3 µM.
For `CC1CC2=C(NC(=O)NC2c2ccc(O)c(Br)c2)c2ccccc21` (stereo not drawn), the EC50 with Influenza A virus [5] and in the data set with Influenza A virus [6] was 0.032 µM throughout.
As to `O=S(=O)(NCc1cc2ccccc2s1)c1ccccc1F`, at Matrix protein 2, the EC50 result was “Not Active”. Further, the Activity in the data set on Saccharomyces cerevisiae was over 180.5 µM.
Regarding `N#Cc1ccc(S(=O)(=O)NCc2cc3ccccc3s2)cc1`, at Matrix protein 2, the EC50 result was “Not Active”. Besides, the Activity in the data set with Saccharomyces cerevisiae was over 204 µM.
Turning to `N#Cc1ccc(S(=O)(=O)NCc2csc3ccccc23)cc1`, the CC50 at 24 h in data set [1] turned out to be 122 µM. In addition, the Activity in the data set with Saccharomyces cerevisiae is over 204 µM.
Take `Cc1cc(CNS(=O)(=O)c2ccc(Cl)cc2)c(C)s1`: the CC50 at 24 h in data set [1] was determined as 52.9 µM. Moreover, in the data set with Saccharomyces cerevisiae, the Activity turned out to be 114.1 µM.
As for `Cc1cc(CNS(=O)(=O)c2ccc(Cl)cc2)c(C)o1`, in data set [1], the CC50 at 24 h was determined as 55.7 µM. Further, the Activity in the data set on Saccharomyces cerevisiae was 123.43 µM.
In the case of `O=S(=O)(NCc1csc2ccccc12)c1ccc(F)cc1`, the CC50 at 24 h in data set [1] came to 98.6 µM. In addition, the Activity in the data set with Saccharomyces cerevisiae worked out at 133.8 µM.
In the case of `O=[N+]([O-])c1ccc(S(=O)(=O)NCc2ccc(Cl)s2)cc1`, in data set [1], the CC50 at 24 h amounted to 128 µM. For the same molecule, the EC50 entry at Matrix protein 2 is on record as “Not Active”. In the data set with Saccharomyces cerevisiae, the Activity was over 201.3 µM.
Regarding `O=S(=O)(NCc1csc2ccccc12)c1ccc(C(F)(F)F)cc1`, the CC50 at 24 h in data set [1] is 94.8 µM. The EC50 entry at Matrix protein 2 is “Not Active”. Further, the Activity in the data set with Saccharomyces cerevisiae is over 180.4 µM.
With `O=[N+]([O-])c1ccc(S(=O)(=O)NCc2ccoc2)cc1`, the 50% cytotoxic concentration (CC50) at 24 h in data set [1] is over 236 µM. In addition, in the data set on Saccharomyces cerevisiae, the Activity is over 237.4 µM.
As for `O=S(=O)(NCc1cc2ccccc2s1)c1cccc(F)c1`, the EC50 entry at Matrix protein 2 is on record as “Not Active”. The Activity with Saccharomyces cerevisiae is over 180.5 µM.
For `Cc1cc(CNS(=O)(=O)c2ccc(F)cc2)c(C)o1`, the CC50 at 24 h in data set [1] was determined as 138 µM. The Activity with Saccharomyces cerevisiae was over 236.5 µM.
The like results for `Cc1ccc(S(=O)(=O)NCc2csc3ccccc23)cc1` were, in that order, over 210 µM and over 211.08 µM.
The like results for `Cc1cc(CNS(=O)(=O)c2ccc(C#N)cc2)c(C)o1` were, in that order, 105 µM and 168.8 µM.
For the molecule `Cc1cc(CNS(=O)(=O)c2ccc(C#N)cc2)c(C)s1`, in data set [1], the CC50 at 24 h is over 218 µM. Moreover, the Activity in the data set with Saccharomyces cerevisiae is over 218.7 µM.
Consider `O=S(=O)(NCc1cc2ccccc2s1)c1ccc(C(F)(F)F)cc1`, for which the CC50 at 24 h in data set [1] is over 180 µM. Besides, the EC50 result at Matrix protein 2 is reported as “Not Active”. Further, in the data set on Saccharomyces cerevisiae, the Activity was over 180.4 µM.
On to `Cc1ccc(S(=O)(=O)NCc2cc3ccccc3s2)cc1`, for which the CC50 at 24 h in data set [1] is over 210 µM. The EC50 result at Matrix protein 2 is given as “Not Active”. Moreover, the Activity with Saccharomyces cerevisiae was over 211.08 µM.
As for `Cc1cc(CNS(=O)(=O)c2ccc([N+](=O)[O-])cc2)c(C)o1`, the CC50 at 24 h in data set [1] was over 152 µM. Also, the Activity in the data set with Saccharomyces cerevisiae is over 215.9 µM.
On to `O=S(=O)(NCc1cc2ccccc2s1)c1ccc(Br)cc1`, for which the CC50 at 24 h in data set [1] is over 174 µM. Further, the EC50 result at Matrix protein 2 is given as “Not Active”. Also, in the data set on Saccharomyces cerevisiae, the Activity is over 176.2 µM.
In the data set with Influenza A virus [6], `Cc1cc(C(=O)NCCSCc2ccc([N+](=O)[O-])cc2)c(C)o1` showed an EC50 of 1.25 µM.
